Hits are enriched below; roughly 2.7% of the tested compounds scored in any of these assays.
RAM inhibit: inhibitors of the yeast RAM network, primary screen, dse1pr::URA3 reporter, 5-FOA selection; S. cerevisiae dse1pr::URA3 reporter, 5-FOA growth OD615, 2 d; analog-sensitive cbk1-as2 kinase mutant strain; 190,000 tested, 1.8% active; inhibition, % at 50 µM;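 active = inhibition above a set limit, 3 SD over mean compound inhibition, cut at about 8.4% in these data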;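 note: inhibition rescues growth on 5-FOA so higher OD means more RAM inhibition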
BB579 growth dn: growth inhibitors of yeast BB579 in restrictive medium, primary screen, yeast lifespan-shortening project, S. cerevisiae | AID 804, 2007 | inhibition, % at 10 µM | 140,000 tested, 0.51% active | OD615, 48 h;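 active = inhibition above a set limit, 3 SD over the mean compound inhibition, cut at about 44% in these data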
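Material: Saccharomyces cerevisiae DeaD strain BB579, replicative lifespan model yeast; buffer or medium: CSMM-D restrictive synthetic medium containing dextrose (glucose); compound: 10 µM single dose, DMSO 0.25%; timing: 48 h compound exposure at 30 °C after 4 h preincubation; signal: turbidity as optical density at 615 nm; benchmarks: positive control amphotericin B 10 µg/mL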
Phagocytosis inh: inhibitors of macrophage phagocytosis, primary screen, imaging, J774A.1 cells, IgG beads. J774A.1 macrophage IgG-bead phagocytosis. inhibition, % at 5 µM. 110,000 tested, 0.07% active. AID 1029, 2008;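 active = inhibition above the mean of the plate negative controls plus 5 SD, cut at about 13% in these data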;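 note: phagocytic index as fraction of beads internalized from green versus red external bead signal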
Yeast lifespan up: compounds extending yeast replicative lifespan, primary screen, S. cerevisiae, OD615. S. cerevisiae growth with nicotinamide; deaD strain in restrictive glucose medium. AID 775, 2007. inhibition of the nicotinamide effect, % at 10 µM. 130,000 tested, 0.68% active;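 active = inhibition above a set limit, placed 3 SD over the median of all compounds, cut at about 26% in these data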
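Test system: DeaD-strain S. cerevisiae / Buffer or medium: restrictive glucose medium / Also added: nicotinamide 1.5 mM / Doses: one concentration, 10 µM, DMSO 0.25% / Schedule: 48 h at 30 °C / Signal: OD615 measurement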
Of the large screens only hits and unclear results are named; the others gave an inactive call; [ ] = another dose, or the depositor's remark.

COCCNC(=O)Cn1cc(/C=N/NC(=O)c2ccc(Oc3ccc(O)cc3)cc2)c2ccccc21	none (no result: BB579 growth dn, Phagocytosis inh, Yeast lifespan up)
COc1ccc(CNC(=O)c2c(O)c3cccc4c3n(c2=O)CCC4)cc1	Yeast lifespan up 33.7
CC(=O)OC1C2CCC1C([N+]1(C)CCCCC1)CC2 (configuration not stated)	none (no result: BB579 growth dn, Phagocytosis inh, Yeast lifespan up)
CCOc1ccc(NC(=S)Nc2ccc(OC)cc2)cc1	none (no result: BB579 growth dn, Phagocytosis inh, Yeast lifespan up)
CC(=C1C(=O)c2ccccc2C1=O)N1CCN(CCN=CC2=C(O)CC(C)(C)CC2=O)CC1	Yeast lifespan up 34.3
CC1CCC(C(C)C)C(OC(=O)CSc2n[nH]c(=O)[nH]c2=O)C1 (configuration not stated)	Yeast lifespan up 48
CCOC(=O)N1CCN(C(=O)c2noc(C(C)C)c2[N+](=O)[O-])CC1	none (no result: Phagocytosis inh)
COc1ccc(C(=O)Nc2cc([N+](=O)[O-])ccc2N2CCCC2)cc1	RAM inhibit 8.5 (no result: BB579 growth dn, Phagocytosis inh, Yeast lifespan up)
Cc1ccc(-n2cnc3cc(NCc4cccs4)ccc32)cc1	BB579 growth dn 49.9
CCOc1ccc(/C=C/C(=O)c2cc(Br)ccc(=O)c2O)cc1	BB579 growth dn 92.5
CCOC(=O)c1c(NC(=O)CSc2nnc(Cc3ccccc3)o2)sc(C(C)=O)c1C	RAM inhibit 9.0
Cc1ccc(NC(=O)c2cc(NC(=O)CCC(=O)O)ccc2N2CCCCC2)cc1	RAM inhibit 9.0
COC(=O)c1cc(NC(=S)Nc2cc(Cl)cc(Cl)c2)cc(C(=O)OC)c1	Yeast lifespan up 27.1
O=C(NCCNCCO)c1c(O)c2cccc3c2n(c1=O)CCC3	Yeast lifespan up 33.0
Cc1ccc(NC(=O)CCC(=O)OCC(=O)c2ccc(-c3ccccc3)cc2)cc1	none (no result: Phagocytosis inh)
CCC(=O)Nc1ccccc1C(=O)OCC(=O)c1ccccc1	none
COc1ccc(C(=O)Oc2c(CN3CCOCC3)cc(Cl)c3cccnc23)cc1	none
Cc1ccc(C(=O)Oc2cc(-c3ccccc3)no2)cc1	none
CC(C)COC(=O)Cn1cnc2ccc(Br)cc2c1=O	Yeast lifespan up 27
O=C1CCCN2N=C(SCC(=O)N3N=C(c4ccc(Br)cc4)CC3c3ccc(F)cc3)SC2=N1 (configuration not stated)	RAM inhibit 10.9 (no result: BB579 growth dn, Phagocytosis inh, Yeast lifespan up)
CCOC(=O)C1=C(NC(=S)NC(=O)c2ccccc2)c2ccccc2CC1(C)CC (configuration not stated)	RAM inhibit 11
CCN1C(=O)c2cccc3c(NC(=O)c4cccc(N5C(=O)CCC5=O)c4)ccc1c23	RAM inhibit 9.3
O=C(O)c1cc(Cl)c(Cl)cc1C(=O)Nc1cccc2cccnc12	none
Cc1ccc(Nc2nnc(SC/C(O)=C(\C#N)c3nc4ccccc4[nH]3)s2)c(C)c1	none
Cc1nc2ccccc2cc1C(=O)O	none (no result: Phagocytosis inh)
CC(OC1=CC(=O)CCC1)C(=O)c1ccccc1 (configuration not stated)	Phagocytosis inh 187.1
CCOC(=O)c1c(NC(=O)CSc2nnc(-c3ccc(C)cc3)o2)sc(C(C)=O)c1C	none
COc1ccc(CCC(=O)NNC(=S)Nc2cccc(C(C)=O)c2)cc1	none (no result: BB579 growth dn, Phagocytosis inh, Yeast lifespan up)
COCCN(C(=O)CC1C(=O)NCCN1Cc1ccc(-c2ccccc2)cc1)C(C)C (configuration not stated)	none (no result: BB579 growth dn, Phagocytosis inh, Yeast lifespan up)
CC(C)(C)N(Cc1ccccc1)C(=O)c1ccc(Cl)cc1[N+](=O)[O-]	none (no result: BB579 growth dn, Phagocytosis inh, Yeast lifespan up)
CCOC(=O)c1cc2cc([N+](=O)[O-])cc(OC)c2oc1=O	none (no result: BB579 growth dn, Phagocytosis inh, Yeast lifespan up)
c1ccc(CSc2ncnc3c2cnn3Cc2ccccc2)cc1	none
COc1ccc(-c2nn(CCC(=O)O)cc2/C=C2\SC(N)=NC2=O)cc1OC	none
Cc1ccc(-c2nc(CSc3nc4ccccc4c(=O)n3C)cs2)cc1	RAM inhibit 10.7
CSC(=S)N/N=C(\C)c1ccccc1	none (no result: BB579 growth dn, Phagocytosis inh, Yeast lifespan up)
CCCOc1ccc(-c2nc(C#N)c(N3CCN(C)CC3)o2)cc1	none
CCCCN(CCCC)C(=S)N/N=C/c1c(C)[nH]n(-c2ccccc2)c1=O	BB579 growth dn 78.0
Cn1c(-c2sc3ccccc3c2Cl)n[nH]c1=S	none
OCCN(CCO)CC(O)COc1ccc(C23CC4CC(CC(C4)C2)C3)cc1 (configuration not stated)	BB579 growth dn 46
COc1ccc(NS(=O)(=O)c2ccc(N3CCOCC3)c(NC(=O)c3ccccc3Cl)c2)cc1	none
CCOC(=O)NC(NC(=S)Nc1ccc(OCC)cc1)C(Cl)(Cl)Cl (configuration not stated)	Phagocytosis inh 28.7[artifact]
Cc1nnc(N(C)C(=O)c2ccc3c(c2)OCO3)s1	none (no result: BB579 growth dn, Phagocytosis inh, Yeast lifespan up)

High-throughput results (PubChem BioAssay)
